Laboratory results published in ChEMBL document CHEMBL1154919, “Synthesis and biological evaluation of 12-aminoacylphorboids” (J Nat Prod, 2010).
Active and inactive are the calls of the source. The rule behind the calls is not given here.

What was measured:
[1] = system: Human immunodeficiency virus 1; assay: Activation of latent recombinant HIV1 LTR-GFP gene expression infected in human Jurkat LAT-GFP cells assessed as GFP positive cells at 10 uM after 6 hrs by flow cytometry; type: functional, organism-based
In short: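 Jurkat-derived clone latently infected with recombinant virus carrying GFP under HIV-LTR promoter, exposed to compound for 6 h. Histograms shown are one of three independent experiments.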

[2] = system: Human immunodeficiency virus 1; assay: Activation of latent recombinant HIV1 LTR-GFP gene expression infected in human Jurkat LAT-GFP cells assessed as GFP positive cells after 6 hrs by flow cytometry relative to control; type: functional, organism-based
In short: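 Jurkat-derived clone latently carrying recombinant virus with GFP under the HIV-LTR promoter, stimulated with compound at the indicated concentrations for 6 h.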

[3] = biological target: Protein kinase C alpha type (Homo sapiens) (UniProt P17252); assay: Activation of PKCalpha assessed as [32P] incorporation after 10 mins by scintillation counting
[4] = biological target: Protein kinase C delta type (Homo sapiens) (UniProt Q05655); assay: Activation of PKCdelta assessed as [32P] incorporation after 10 mins by scintillation counting
Chain of Protein kinase C delta type (Homo sapiens) (Q05655 whole entry, looked up): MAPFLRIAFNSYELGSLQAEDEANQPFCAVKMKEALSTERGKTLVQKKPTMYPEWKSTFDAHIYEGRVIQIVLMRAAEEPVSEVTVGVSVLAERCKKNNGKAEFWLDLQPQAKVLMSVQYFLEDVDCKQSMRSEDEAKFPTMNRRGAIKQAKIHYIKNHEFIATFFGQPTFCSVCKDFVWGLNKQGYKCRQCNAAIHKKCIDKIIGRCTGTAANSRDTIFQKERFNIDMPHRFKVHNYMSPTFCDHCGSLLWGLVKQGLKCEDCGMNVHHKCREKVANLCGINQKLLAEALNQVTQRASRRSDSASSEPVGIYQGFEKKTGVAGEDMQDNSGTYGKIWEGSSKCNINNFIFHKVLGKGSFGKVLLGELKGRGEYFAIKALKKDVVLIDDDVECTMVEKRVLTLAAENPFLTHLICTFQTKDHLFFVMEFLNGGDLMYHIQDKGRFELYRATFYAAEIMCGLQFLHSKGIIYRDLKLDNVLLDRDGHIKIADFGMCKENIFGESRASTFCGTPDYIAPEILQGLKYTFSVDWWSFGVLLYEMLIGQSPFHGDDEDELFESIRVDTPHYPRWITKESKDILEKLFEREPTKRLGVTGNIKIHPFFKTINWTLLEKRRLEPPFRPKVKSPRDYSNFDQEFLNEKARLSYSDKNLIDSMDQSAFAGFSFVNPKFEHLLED

[5] = system: Human immunodeficiency virus 1; assay: Activation of latent recombinant HIV1 LTR-GFP gene expression infected in human Jurkat LAT-GFP cells assessed as GFP level at 10 uM after 6 hrs by flow cytometry in presence of pan-PKC inhibitor G06983 pretreated for 30 mins; type: functional, organism-based
In short: (§1)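 Jurkat LAT-GFP cells (latent HIV-LTR-driven GFP clone) pretreated 30 min with PKC inhibitor (1 µM), then stimulated with compound at 10 µM for 6 h.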

[6] = system: Human immunodeficiency virus 1; assay: Activation of latent recombinant HIV1 LTR-GFP gene expression infected in human Jurkat LAT-GFP cells assessed as GFP level at 10 uM after 6 hrs by flow cytometry in presence of PKCinhibitor G06976 pretreated for 30 mins; type: functional, organism-based; in short: as §1
[7] = biological target: Protein kinase C delta type (Homo sapiens) (UniProt Q05655); assay: Activation of PKCdelta in human Jurkat cells assessed as enzyme phosphorylation after 15 mins by Western blotting; type: cell-based
In short: (§2)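 Jurkat LAT-GFP cells (10^6 cells/ml) exposed for 15 min to compound (increasing concentrations) or TPA 1 µM. Lysed in HEPES pH 8.0 buffer with 0.5% NP-40 and protease/phosphatase inhibitors. 30 µg protein run on 10% SDS-PAGE, blotted to nitrocellulose, probed with anti-phospho-PKCδ (Thr505) and anti-panPKC, ECL detection.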

[8] = biological target: T1, Prostaglandin G/H synthase 2 (Rattus norvegicus) (UniProt P35355); assay: Inhibition of COX2 in LPS-stimulated rat microglia after 24 hrs by immunoblotting
T1 sequence (whole entry): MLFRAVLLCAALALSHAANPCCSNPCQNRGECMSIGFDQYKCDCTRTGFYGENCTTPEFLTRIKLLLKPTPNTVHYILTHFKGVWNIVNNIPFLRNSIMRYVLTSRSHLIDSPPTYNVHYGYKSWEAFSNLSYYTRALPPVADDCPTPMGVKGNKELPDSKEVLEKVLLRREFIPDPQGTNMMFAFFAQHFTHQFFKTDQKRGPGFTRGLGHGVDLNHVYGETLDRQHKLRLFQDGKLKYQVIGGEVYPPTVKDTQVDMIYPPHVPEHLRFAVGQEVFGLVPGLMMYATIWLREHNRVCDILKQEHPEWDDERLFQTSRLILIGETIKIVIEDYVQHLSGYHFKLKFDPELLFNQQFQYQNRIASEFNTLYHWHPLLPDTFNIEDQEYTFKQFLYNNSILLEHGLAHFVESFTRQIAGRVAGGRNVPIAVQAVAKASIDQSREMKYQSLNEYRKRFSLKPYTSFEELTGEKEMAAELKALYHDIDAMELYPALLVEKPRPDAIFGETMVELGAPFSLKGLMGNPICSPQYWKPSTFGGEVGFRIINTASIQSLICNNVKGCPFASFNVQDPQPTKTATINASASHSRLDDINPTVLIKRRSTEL

[9] = biological target: T1, Prostaglandin G/H synthase 2 (Rattus norvegicus); assay: Inhibition of COX2 in LPS-stimulated rat microglia assessed as PGE2 release after 24 hrs by enzyme immunoassay
[10] = biological target: Protein kinase C delta type (Homo sapiens) (UniProt Q05655); assay: Activation of PKCdelta in human Jurkat cells assessed as enzyme phosphorylation at 1 uM after 15 mins by Western blotting; type: cell-based; in short: as §2

Q: `CC(=O)O[C@@]12[C@H](OC(=O)[C@@H](N)C(C)C)[C@@H](C)[C@]3(O)[C@@H]4C=C(C)C(=O)[C@@H]4CC(CO)=C[C@H]3[C@@H]1C2(C)C` was tested. Which Activity [1] did it give?
A: The Activity was “inactive”.

Q: With `CN[C@H](C(=O)O[C@@H]1[C@@H](C)[C@]2(O)[C@@H]3C=C(C)C(=O)[C@@H]3CC(CO)=C[C@H]2[C@@H]2C(C)(C)[C@]12OC(C)=O)C(C)C` as the compound, how does the Activity [1] read?
A: Its Activity is “inactive”.

Q: Which Activity [2] does the source give for `CCCCCCCCCCCCCC(=O)O[C@@H]1[C@@H](C)[C@@]2(O)[C@@H](C=C(CO)C[C@]3(O)C(=O)C(C)=C[C@@H]23)[C@@H]2C(C)(C)[C@]12OC(C)=O` here?
A: The Activity was “Active”.

Q: For `CC(=O)O[C@@]12[C@H](OC(=O)CN(C)C)[C@@H](C)[C@]3(O)[C@@H]4C=C(C)C(=O)[C@@H]4CC(CO)=C[C@H]3[C@@H]1C2(C)C`, which Activity [1] is on record?
A: The Activity was “inactive”.

Q: What about the Activity [3] of the same compound?
A: The Activity was “inactive”.

Q: And the Activity [4]?
A: Its Activity is “inactive”.

Q: `CC(=O)O[C@@]12[C@H](OC(=O)[C@H](C(C)C)N(C)C)[C@@H](C)[C@]3(O)[C@@H]4C=C(C)C(=O)[C@@H]4CC(CO)=C[C@H]3[C@@H]1C2(C)C` was tested. Which Activity [5] did it give?
A: Its Activity is “Active”.

Q: And the Activity [1]?
A: Its Activity is “Active”.

Q: And the Activity [6]?
A: Its Activity is “Active”.

Q: And the Activity [3]?
A: The Activity was “Dose-dependent effect”.

Q: What about the Activity [4] of the same compound?
A: Its Activity is “Dose-dependent effect”.

Q: What about the Activity [7] of the same compound?
A: The Activity was “Active”.

Q: Which Activity [1] does the source give for `CC(=O)O[C@@]12[C@H](OC(=O)[C@H](N)C(C)C)[C@@H](C)[C@]3(O)[C@@H]4C=C(C)C(=O)[C@@H]4CC(CO)=C[C@H]3[C@@H]1C2(C)C` here?
A: Its Activity is “inactive”.

Q: What does the source list for `CC(=O)O[C@@]12[C@H](OC(=O)[C@@H](C(C)C)N(C)C)[C@@H](C)[C@]3(O)[C@@H]4C=C(C)C(=O)[C@@H]4CC(CO)=C[C@H]3[C@@H]1C2(C)C`?
A: Activity [5]: Active; Activity [1]: Active; Activity [6]: Active; inhibition [8]: Active; Activity [9]: inactive

Q: `CCCCCCCCCCCCCC(=O)O[C@@H]1[C@@H](C)[C@]2(O)[C@@H]3C=C(C)C(=O)[C@@]3(O)[C@H](O)C(CO)=C[C@H]2[C@@H]2C(C)(C)[C@]12OC(C)=O` was tested. Which Activity [10] did it give?
A: Its Activity is “Active”.
